Assay [1] concerns the target Homeodomain-interacting protein kinase 2 (Homo sapiens) (UniProt Q9H2X6). Briefly: Inhibition of HIPK2 (unknown origin) at 10 uM incubated for 30 mins in presence of [gamma-33P]ATP by multidrop micro reagent based assay relative to control; values are per cent of control.
For assay [2], the target named is T1, Dual specificity protein kinase TTK (Homo sapiens) (UniProt P33981).
T1 sequence (whole entry): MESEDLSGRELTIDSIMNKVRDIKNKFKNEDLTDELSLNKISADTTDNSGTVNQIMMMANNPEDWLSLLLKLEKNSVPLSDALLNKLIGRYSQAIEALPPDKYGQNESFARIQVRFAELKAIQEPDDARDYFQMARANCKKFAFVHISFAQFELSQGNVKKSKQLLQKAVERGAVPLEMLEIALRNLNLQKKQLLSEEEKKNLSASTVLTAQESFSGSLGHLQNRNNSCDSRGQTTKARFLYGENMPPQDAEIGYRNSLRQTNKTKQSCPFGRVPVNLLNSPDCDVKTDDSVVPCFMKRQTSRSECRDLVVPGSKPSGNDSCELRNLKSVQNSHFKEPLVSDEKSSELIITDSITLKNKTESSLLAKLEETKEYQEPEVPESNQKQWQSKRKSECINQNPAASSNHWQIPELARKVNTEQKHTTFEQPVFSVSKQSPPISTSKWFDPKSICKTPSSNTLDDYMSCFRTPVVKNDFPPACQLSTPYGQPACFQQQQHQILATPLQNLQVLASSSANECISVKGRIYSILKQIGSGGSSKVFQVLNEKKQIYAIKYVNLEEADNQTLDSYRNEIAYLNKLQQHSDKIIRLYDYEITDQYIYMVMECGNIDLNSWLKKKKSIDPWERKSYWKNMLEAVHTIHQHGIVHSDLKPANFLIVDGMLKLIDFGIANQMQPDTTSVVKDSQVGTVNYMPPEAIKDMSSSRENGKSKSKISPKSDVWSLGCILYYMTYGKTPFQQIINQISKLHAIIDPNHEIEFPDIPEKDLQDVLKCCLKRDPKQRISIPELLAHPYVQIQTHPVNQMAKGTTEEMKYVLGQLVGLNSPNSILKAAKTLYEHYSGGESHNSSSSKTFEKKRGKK
Briefly: Inhibition of TTK (unknown origin) at 10 uM incubated for 30 mins in presence of [gamma-33P]ATP by multidrop micro reagent based assay relative to control. In short, it runs like this: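 Single-concentration screen across a panel of 85 protein kinases. Activity is expressed as a percentage of control incubations run without inhibitor.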

Assay [3] concerns the target Aurora kinase B (Homo sapiens) (UniProt Q96GD4). Briefly: Inhibition of Aurora B kinase (unknown origin) at 10 uM incubated for 30 mins in presence of [gamma-33P]ATP by multidrop micro reagent based assay relative to control; values are per cent of control.
In assay [4] the target is Mitogen-activated protein kinase kinase kinase 9 (Homo sapiens) (UniProt P80192). Briefly: Inhibition of MLK1 (unknown origin) at 10 uM incubated for 30 mins in presence of [gamma-33P]ATP by multidrop micro reagent based assay relative to control; values are per cent of control.
Mitogen-activated protein kinase kinase kinase 9 (Homo sapiens), sequence (P80192 whole entry, looked up): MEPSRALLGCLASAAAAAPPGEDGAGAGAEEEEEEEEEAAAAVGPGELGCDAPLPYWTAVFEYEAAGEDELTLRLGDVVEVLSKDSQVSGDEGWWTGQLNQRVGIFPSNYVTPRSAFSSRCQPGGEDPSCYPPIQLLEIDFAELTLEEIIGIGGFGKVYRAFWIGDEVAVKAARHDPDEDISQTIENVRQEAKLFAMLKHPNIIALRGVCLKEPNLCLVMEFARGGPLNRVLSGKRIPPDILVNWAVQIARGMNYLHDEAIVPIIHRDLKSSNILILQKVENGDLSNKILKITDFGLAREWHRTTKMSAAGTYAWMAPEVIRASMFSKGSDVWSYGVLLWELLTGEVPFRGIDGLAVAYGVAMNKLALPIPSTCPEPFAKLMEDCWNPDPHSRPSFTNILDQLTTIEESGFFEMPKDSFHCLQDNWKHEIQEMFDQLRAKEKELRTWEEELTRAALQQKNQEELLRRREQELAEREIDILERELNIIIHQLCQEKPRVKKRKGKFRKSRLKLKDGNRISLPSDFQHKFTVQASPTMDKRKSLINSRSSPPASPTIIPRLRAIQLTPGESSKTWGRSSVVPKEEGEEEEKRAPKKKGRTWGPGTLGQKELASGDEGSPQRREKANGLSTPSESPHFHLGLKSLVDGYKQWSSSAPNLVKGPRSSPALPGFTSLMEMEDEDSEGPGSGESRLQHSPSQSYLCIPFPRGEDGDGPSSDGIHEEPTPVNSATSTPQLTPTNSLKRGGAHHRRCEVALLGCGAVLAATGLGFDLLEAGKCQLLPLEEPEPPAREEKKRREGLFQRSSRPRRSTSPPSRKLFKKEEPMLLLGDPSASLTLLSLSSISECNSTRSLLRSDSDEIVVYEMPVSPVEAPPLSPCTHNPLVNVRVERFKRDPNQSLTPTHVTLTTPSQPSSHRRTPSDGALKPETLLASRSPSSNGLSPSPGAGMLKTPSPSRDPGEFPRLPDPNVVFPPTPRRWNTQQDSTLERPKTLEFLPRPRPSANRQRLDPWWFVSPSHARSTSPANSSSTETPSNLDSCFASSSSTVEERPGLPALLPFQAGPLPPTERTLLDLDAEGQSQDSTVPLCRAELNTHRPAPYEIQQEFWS
The target in assay [5] is T2, NUAK family SNF1-like kinase 1 (Homo sapiens) (UniProt O60285).
T2 sequence (whole entry): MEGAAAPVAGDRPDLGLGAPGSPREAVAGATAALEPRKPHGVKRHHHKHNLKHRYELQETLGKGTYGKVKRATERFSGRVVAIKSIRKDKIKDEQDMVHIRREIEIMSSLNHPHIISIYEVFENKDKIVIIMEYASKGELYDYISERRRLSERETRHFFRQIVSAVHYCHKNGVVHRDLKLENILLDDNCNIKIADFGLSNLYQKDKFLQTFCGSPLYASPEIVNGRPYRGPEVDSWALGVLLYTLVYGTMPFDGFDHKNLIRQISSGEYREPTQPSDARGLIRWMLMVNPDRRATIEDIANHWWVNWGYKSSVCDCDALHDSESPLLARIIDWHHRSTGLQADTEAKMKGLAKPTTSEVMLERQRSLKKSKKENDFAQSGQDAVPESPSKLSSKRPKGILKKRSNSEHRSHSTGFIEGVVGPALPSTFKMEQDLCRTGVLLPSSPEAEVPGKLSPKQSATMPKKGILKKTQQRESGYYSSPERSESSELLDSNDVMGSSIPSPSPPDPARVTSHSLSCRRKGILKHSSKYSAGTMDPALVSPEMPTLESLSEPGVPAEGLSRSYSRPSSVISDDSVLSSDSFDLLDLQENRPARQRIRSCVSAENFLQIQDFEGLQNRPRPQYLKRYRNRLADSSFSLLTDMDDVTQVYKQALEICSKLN
In words: Activity of NUAK1 (unknown origin) at 1 uM incubated for 30 mins in presence of [gamma-33P]ATP by multidrop micro reagent based assay relative to control.

Assay [6] deals with T3, MAP kinase-activated protein kinase 5 (Homo sapiens) (UniProt Q8IW41).
T3 sequence (whole entry): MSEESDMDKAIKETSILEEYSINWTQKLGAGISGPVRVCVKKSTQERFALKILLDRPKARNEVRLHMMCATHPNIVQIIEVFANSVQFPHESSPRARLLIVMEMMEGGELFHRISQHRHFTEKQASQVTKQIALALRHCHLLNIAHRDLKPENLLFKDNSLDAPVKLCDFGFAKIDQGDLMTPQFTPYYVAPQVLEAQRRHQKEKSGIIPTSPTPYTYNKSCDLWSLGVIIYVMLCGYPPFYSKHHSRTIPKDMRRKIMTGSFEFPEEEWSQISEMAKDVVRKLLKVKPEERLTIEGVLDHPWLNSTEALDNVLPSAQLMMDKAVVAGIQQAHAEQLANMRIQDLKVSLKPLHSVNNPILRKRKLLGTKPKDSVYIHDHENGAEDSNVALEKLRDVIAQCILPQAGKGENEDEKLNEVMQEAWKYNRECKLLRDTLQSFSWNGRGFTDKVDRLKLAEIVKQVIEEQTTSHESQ
In words: Inhibition of PRAK (unknown origin) at 1 uM incubated for 30 mins in presence of [gamma-33P]ATP by multidrop micro reagent based assay relative to control; values are per cent of control.

Results on five compounds are retold here after ChEMBL document CHEMBL5705888, “Substrate specificity and inhibitors of LRRK2, a protein kinase mutated in Parkinson's disease” (Biochem J, 2009).

Usually inhibition stands for the change of the read-out against control, counted positive when it falls.

Aurora kinase B (Homo sapiens), sequence (Q96GD4 whole entry): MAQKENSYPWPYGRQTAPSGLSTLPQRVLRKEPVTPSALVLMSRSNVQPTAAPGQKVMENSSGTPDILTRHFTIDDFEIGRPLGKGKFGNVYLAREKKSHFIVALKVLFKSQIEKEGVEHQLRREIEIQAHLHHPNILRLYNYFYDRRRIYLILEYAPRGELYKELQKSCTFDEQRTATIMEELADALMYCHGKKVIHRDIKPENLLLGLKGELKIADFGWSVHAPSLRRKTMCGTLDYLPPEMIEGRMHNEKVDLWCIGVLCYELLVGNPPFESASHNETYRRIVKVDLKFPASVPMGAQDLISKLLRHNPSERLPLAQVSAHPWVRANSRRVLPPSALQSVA
Homeodomain-interacting protein kinase 2 (Homo sapiens), sequence (Q9H2X6 whole entry, looked up): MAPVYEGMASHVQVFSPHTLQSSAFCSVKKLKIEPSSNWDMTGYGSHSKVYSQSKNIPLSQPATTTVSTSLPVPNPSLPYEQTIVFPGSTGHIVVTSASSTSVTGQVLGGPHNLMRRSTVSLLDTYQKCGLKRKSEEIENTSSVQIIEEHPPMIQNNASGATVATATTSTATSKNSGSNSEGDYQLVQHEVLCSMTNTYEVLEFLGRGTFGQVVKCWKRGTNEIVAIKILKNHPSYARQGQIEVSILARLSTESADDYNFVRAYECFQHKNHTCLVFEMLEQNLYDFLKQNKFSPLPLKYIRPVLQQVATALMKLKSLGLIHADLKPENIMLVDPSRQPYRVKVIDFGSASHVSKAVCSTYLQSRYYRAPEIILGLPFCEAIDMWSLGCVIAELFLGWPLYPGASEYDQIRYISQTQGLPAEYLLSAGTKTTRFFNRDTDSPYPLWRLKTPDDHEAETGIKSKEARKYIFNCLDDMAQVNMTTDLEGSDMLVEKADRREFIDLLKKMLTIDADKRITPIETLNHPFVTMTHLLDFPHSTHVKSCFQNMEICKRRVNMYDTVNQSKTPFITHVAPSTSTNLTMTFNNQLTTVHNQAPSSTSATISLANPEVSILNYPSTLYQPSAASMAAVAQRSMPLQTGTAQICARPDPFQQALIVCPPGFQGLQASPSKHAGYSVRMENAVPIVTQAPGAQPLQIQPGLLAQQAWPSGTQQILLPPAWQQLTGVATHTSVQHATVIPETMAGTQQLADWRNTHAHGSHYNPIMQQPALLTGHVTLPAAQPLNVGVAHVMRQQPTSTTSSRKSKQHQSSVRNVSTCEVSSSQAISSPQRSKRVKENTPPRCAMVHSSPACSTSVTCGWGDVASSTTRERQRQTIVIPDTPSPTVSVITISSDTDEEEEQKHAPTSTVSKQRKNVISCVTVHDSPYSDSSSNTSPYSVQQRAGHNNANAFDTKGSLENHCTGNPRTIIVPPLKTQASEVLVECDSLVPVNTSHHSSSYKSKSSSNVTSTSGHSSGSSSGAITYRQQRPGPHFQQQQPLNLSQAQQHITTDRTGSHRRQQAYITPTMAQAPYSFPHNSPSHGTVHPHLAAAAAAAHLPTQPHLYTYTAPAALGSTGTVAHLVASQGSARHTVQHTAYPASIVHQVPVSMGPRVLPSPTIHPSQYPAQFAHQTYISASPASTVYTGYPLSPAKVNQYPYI

As to `C[C@@H](N)[C@H]1CC[C@H](C(=O)Nc2ccncc2)CC1`, the residual activity in assay [1] came to 104%; in assay [3] it was 79%; in assay [4] it was 90%. In addition, in assay [2], the inhibition came to 73%.
Consider `CCn1c(-c2nonc2N)nc2cnc(Oc3cccc(NC(=O)c4ccc(OCCN5CCOCC5)cc4)c3)cc21` [GSK-269962A], for which the residual activity in assay [5] amounted to 39%.
Regarding `CCN(CC)CCNC(=O)c1c(C)[nH]c(/C=C2\C(=O)Nc3ccc(F)cc32)c1C`, the results for the residual activity in assay [5] and in assay [6] were 15% and 75%, respectively.
For `O=S(=O)(c1cccc2cnccc12)N1CCCNCC1` [FASUDIL], the residual activity in assay [1] worked out at 127%; in assay [3], 51%; in assay [4] it was 56%. Further, the inhibition in assay [2] was found to be 73%.
On to `CC1=C(C(=O)Nc2cc3cn[nH]c3cc2F)C(c2ccc(C(F)(F)F)cc2)CC(=O)N1` (configuration not stated), for which the residual activity in assay [6] turned out to be 92%.
